# High-throughput results as filed in PubChem.
# Shown are actives, neighbours in structure and some others; about 4% of the full set was active somewhere.
# TAAR1 antag: human TAAR1 antagonism | CHO RD-HGA16 TAAR1, Fluo-8 calcium fluorescence, antagonist | inhibition, % at 3 µM | hit rate 1.5% among 360,000 | AID 624466;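 active means inhibition above a per-plate cutoff, the mean inhibition of test compounds on that plate plus 3 SD, cut at about 49% in these data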;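 further: 0% = DMSO plus EC80 beta-PEA response and 100% = DMSO alone without agonist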
#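 Test system: RD-HGA16 CHO cells with stable hTAAR1 and Gα16 / Probe or stimulus: EC80 β-phenethylamine stimulus / Times: seeding 17-24 h prior, 75-min 37 °C, 30-min RT dye loading / Detection: Fluo-8 calcium-sensitive fluorescence / Read-out basis: % inhibition scaled between DMSO and EC80 PEA controls / Repeats: singlicate, one well per test compound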
# OX1R antag-1: blocks the human orexin 1 receptor; O43613; CHO/OX1R cells, Fluo-8 calcium fluorescence, orexin A; inhibition, % at 5 µM; hit rate 0.43% among 330,000; AID 434989;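 active means inhibition above its plate's threshold, mean inhibition of all tested compounds on the plate plus 3 SD, cut at about 37% in these data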;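 further: 0% = orexin A challenge wells and 100% = SB-334867-A antagonist wells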
# OX1R antag-2: blocks the human orexin 1 receptor | inhibition, % at 6.6 µM | hit rate 1.8% among 330,000 | OX1R-expressing cells, FRET antagonist read-out | AID 485270; in the data active means inhibition mostly above about 38%, no sharp cut-off; inactive means mostly below about 40%;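 further: 0% = agonist challenge alone and 100% = reference antagonist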
# CHO parental Ca: counter-screen for OX1R antagonists: effect in parental CHO cells | parental CHO-K1, ATP-induced calcium, Fluo-8 fluorescence | hit rate 0.63% among 330,000 | inhibition, % at 5.6 µM;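 active means inhibition above that plate's mean sample inhibition plus 3 SD, cut at about 26% in these data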;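 further: 0% = ATP-challenged DMSO wells and 100% = DMSO wells without ATP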
#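 Material – parental CHO cells · Reagent – ATP stimulus · Compound – single nominal dose of 5.6 µM per compound · Detection – Fluo-8 fluorescence · Read-out basis – percent inhibition of calcium signal · Controls – ATP-challenged DMSO wells low, unchallenged DMSO wells high · Repeats – no replicates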
# TAAR1 agonist: agonists of human TAAR1; Q96RJ0; CHO RD-HGA16 TAAR1, Fluo-8 calcium fluorescence; vehicle wells 0%, saturating PEA agonist 100%; activation, % at 3 µM; hit rate 0.99% among 360,000;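 active means activation above the mean activation of all test compounds in the run plus 3 SD, cut at about 38% in these data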
#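 System: CHO RD-HGA16 cells carrying human TAAR1 plus Gα16; Incubation: 17-24 h seeding, 75 min 37 °C dye, 30 min RT; Measured by: Fluo-8 fluorescence, 5 s baseline then 140 s kinetic read; Control set: DMSO and PEA EC100; Replication: single well for each compound.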
# NTR1 agonist: agonists of human neurotensin receptor NTR1; P30989; NTR1-U2OS beta-arrestin-GFP spot imaging, agonist mode; activation, % at 20 µM; hit rate 0.17% among 330,000; AID 493036;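 active means activation at or above 40% of the spot to cytoplasm intensity ratio, with at least 20 cells analyzed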;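 further: 0% = DMSO without peptide and 100% = 100 nM NTR1 peptide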
# Target sequence (P30989 whole entry, looked up): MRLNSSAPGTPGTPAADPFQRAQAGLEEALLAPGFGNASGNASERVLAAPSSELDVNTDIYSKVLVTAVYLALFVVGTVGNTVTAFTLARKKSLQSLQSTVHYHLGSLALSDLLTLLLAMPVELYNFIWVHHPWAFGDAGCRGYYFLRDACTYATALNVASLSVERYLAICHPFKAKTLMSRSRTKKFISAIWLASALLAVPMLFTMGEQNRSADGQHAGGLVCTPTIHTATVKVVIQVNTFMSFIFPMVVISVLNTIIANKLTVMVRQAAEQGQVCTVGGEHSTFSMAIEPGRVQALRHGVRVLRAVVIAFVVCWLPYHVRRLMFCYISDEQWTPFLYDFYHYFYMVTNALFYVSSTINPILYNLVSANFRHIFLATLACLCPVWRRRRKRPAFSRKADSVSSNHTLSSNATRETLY
# TAAR1 ag conf: human TAAR1 agonism, confirmed | shares compounds with TAAR1 agonist | CHO RD-HGA16 TAAR1, Fluo-8 calcium fluorescence; scaled: DMSO 0%, maximal phenethylamine 100% | activation, % at 3 µM | hit rate 82% among 2,400 | AID 651783;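 active means activation above a cutoff set at the run's mean compound activation plus 3 SD, cut at about 39% in these data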
# Ga16 ag counter: nonselective agonism, TAAR1 counter-screen; shares compounds with TAAR1 agonist; CHO-Ga16 parental, Fluo-8 calcium fluorescence; normalized to maximal ATP response, DMSO zero; activation, % at 3 µM; hit rate 50% among 2,400; AID 651787;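 active means activation above the run cutoff, the mean activation over all tested wells plus 3 SD, cut at about 12% in these data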;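 further: 0% = DMSO wells and 100% = maximal ATP response on the peak over basal ratio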
# TAAR1 desens: TAAR1 response desensitization, agonist counter-screen; shares compounds with TAAR1 agonist; CHO RD-HGA16 hTAAR1, Fluo-8 calcium, beta-PEA response inhibition; inhibition, % at 3 µM; hit rate 46% among 2,400; AID 651951;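 active means inhibition above the run cutoff, the mean inhibition of all test compounds plus 3 SD, cut at about 49% in these data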;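 further: beta-PEA stimulus applied at its EC80; loss of beta-PEA calcium signal after compound pretreatment read as receptor desensitization; 0% = DMSO with beta-PEA at EC80 and 100% = DMSO alone without agonist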
# Ga16 antag count: nonselective Ga16 antagonism, counter-screen; CHO-Ga16 ATP-induced calcium, Fluo-8 fluorescence; hit rate 39% among 2,400; inhibition, % at 3 µM; shares compounds with TAAR1 agonist;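 active means inhibition above the plate's mean compound inhibition plus 3 SD, computed per plate, cut at about 22% in these data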;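 further: 0% = EC80 ATP with DMSO and 100% = DMSO wells without ATP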
# The depositor's hits bear a star; nt = no result given.
SMILES,TAAR1 antag,OX1R antag-1,OX1R antag-2,CHO parental Ca,TAAR1 agonist,NTR1 agonist,TAAR1 ag conf,Ga16 ag counter,TAAR1 desens,Ga16 antag count
COc1ccc(-c2csc(NC(=O)c3cc(C)on3)c2C#N)cc1OC,29,-4,15,-13,46*,1,14,7,13,17
O=C(O)C1CCCCC1C(=O)NCCc1ccccc1 (stereo unspecified),86*,-12,0,-6,98*,2,106*,1,92*,10
O=C(CC1C(=O)NCCN1CC1CCCCC1)NCc1ccc(F)cc1 (stereo unspecified),5,-16,5,-22,0,0,nt,nt,nt,nt
Cc1cc2c(nc1C)CCCN2S(=O)(=O)c1ccccc1,-33,nt,nt,nt,0,nt,nt,nt,nt,nt
COc1cc(/C=C/C(=O)OCC(=O)Nc2ccc([N+](=O)[O-])cc2)ccc1O,46,21,6,30,72*,11,77*,43*,58*,39*
Cc1cc(N2CCNC[C@H]2C)ccc1N1CCS(=O)(=O)CC1,5,nt,nt,nt,2,nt,nt,nt,nt,nt
NC(Cc1cnc[nH]1)c1csc(Nc2ccc(C(F)(F)F)cn2)n1 (stereo unspecified),-23,nt,nt,nt,3,nt,nt,nt,nt,nt
O=C(Nc1ccccc1)OCCCCOC(=O)Nc1ccccc1,35,nt,nt,nt,54*,nt,15,14*,12,10
CCOC(=O)c1c(C)[nH]c(C(=O)COC(=O)c2cnccn2)c1C,13,-12,-2,-12,74*,-1,0,2,7,13
Cn1c2ccccc2c(=O)c2c(=O)n(C3CCCCC3)c(-c3ccco3)nc21,-3,-16,14,4,103*,16,87*,62*,33,25*
NC(N)=Nc1cc2ccccc2c2ccccc12,nt,-3,-2,-10,nt,9,nt,3,nt,6
COc1ccccc1CCn1cnc(-c2ccc(Br)cc2)c1C(C)C,36,nt,nt,nt,45*,nt,68*,9,53*,37*
CCOC(=O)c1ccc(-c2c(-c3ccccc3OC)oc3ccccc23)cc1F,-21,-36,2,-22,2,0,nt,nt,nt,nt
CN(CC(=O)Nc1ccccc1Cl)C(=O)CCNC(=O)Nc1ccccc1,nt,-23,10,-9,nt,-2,nt,7,nt,6
CC(Sc1ccc(Cl)cc1)C(=O)Nc1ccc(S(=O)(=O)N2CCOCC2)cc1 (stereo unspecified),50*,6,14,8,92*,2,90*,48*,73*,39*
CCN(CC(=O)NCc1cccs1)C(=O)/C=C/c1cc(OC)c(OC)c(OC)c1,-11,nt,nt,nt,2,4,nt,nt,nt,nt
Cc1cc(NC(=O)CSc2nnc(-c3ccc(O)cc3)o2)no1,-9,-1,22,13,-1,-1,nt,nt,nt,nt
Cc1cc(C)cc(OCC(=O)N2N=C(c3cccnc3)CC2(O)C(F)(F)F)c1 (stereo unspecified),10,-3,5,-3,5,4,nt,nt,nt,nt
COC(=O)C1=C(C)N(Cc2ccc(C(F)(F)F)cc2)C(=NCc2cc(OC)c(OC)c(OC)c2)NC1c1cccc(Cl)c1 (stereo unspecified),14,nt,nt,nt,22,nt,nt,nt,nt,nt
Cc1ccccc1OCC(=O)NNC(=S)NC(=O)c1ccco1,14,7,4,-5,65*,2,29,23*,12,20
CC1=CCC(C(=O)O)C(C(=O)NC2CCCCC2)C1 (stereo unspecified),1,-13,16,8,-1,2,nt,nt,nt,nt
O=c1c2ccc([N+](=O)[O-])cc2ncn1Cc1ccccc1C(F)(F)F,7,-22,25,-7,51*,2,8,22*,-2,12
CC(=O)Nc1ccc2c(=O)n(-c3ccccc3)sc2c1,69*,nt,nt,nt,83*,nt,131*,51*,102*,52*
Cc1ccc(-c2nc3ccccc3o2)cc1NC(=O)c1ccc2c(c1)OCO2,7,-19,24,-3,4,19,nt,nt,nt,nt
CCCOc1ccc(-c2c(C(=O)N/N=C/c3ccncc3)nnn2-c2nonc2N)cc1,18,-22,14,-22,47*,2,30,12*,24,20
SMILES,TAAR1 antag,OX1R antag-1,OX1R antag-2,CHO parental Ca,TAAR1 agonist,NTR1 agonist,TAAR1 ag conf,Ga16 ag counter,TAAR1 desens,Ga16 antag count
Cc1cc(C(F)F)n2ncc(C(=O)NCCc3ccccc3Cl)c2n1,14,-19,17,-17,68*,2,69*,1,32,5
CCCn1cnnc1CNC(=O)[C@@H](Cc1ccccc1)NC(=O)[C@H]1O[C@@H](n2ccc(=O)[nH]c2=O)[C@H](O)[C@@H]1O,-19,nt,nt,nt,4,nt,nt,nt,nt,nt
COc1ccccc1C(=O)NC(=S)NNC(=O)c1sc2ccccc2c1Cl,74*,9,43,-3,117*,11,166*,124*,106*,87*
COc1cccc(NC(=O)CCC(=O)Nc2cccc(OC)c2)c1,14,-8,15,6,1,-1,nt,nt,nt,nt
COC(=O)[C@H](N[C@H](/C=C/c1ccccc1)[C@@H](O)Cc1ccccc1)c1ccccc1,-3,nt,nt,nt,-1,nt,nt,nt,nt,nt
COc1ccc(/C(C)=N/NC(=O)c2nnn(-c3nonc3N)c2-c2cccs2)cc1,-5,-10,3,0,46*,2,81*,55*,7,-2
C=CCN1C=C/C(=C\C=C(C#N)C#N)c2ccccc21,29,4,32,19,66*,-2,74*,8,66*,26*
CNc1nc(N)c([N+](=O)[O-])c(Nc2ccccc2OC)n1,-8,-56,44*,-48,56*,5,80*,13*,21,4
CC(C(=O)NC1CCCC1)n1c(-c2ccncc2)nc2ccccc21 (stereo unspecified),-12,nt,nt,nt,4,nt,nt,nt,nt,nt
CC(C)(c1ccccc1)c1ccc(OCCCNCCO)cc1,0,6,3,8,53*,3,85*,41*,44,16
COc1cc2nc(Nc3ccc(F)cc3)nc(N)c2cc1OC,33,-21,1,-10,59*,0,54*,4,41,14
